Reference: ChEMBL document CHEMBL1153580, “Synthesis and pharmacological investigation of 3-(substituted 1-phenylethanone)-4-(substituted phenyl)-1, 2, 3, 4-tetrahydropyrimidine-5-carboxylates” (Eur J Med Chem, 2009)

The compounds below were run on Rattus norvegicus (assay: Antihypertensive activity in Norwegian albino rat assessed as inhibition of DOCA salt-induced systolic blood pressure at 10 mg/kg, po after 15 mins by non-invasive tail-cuff method). Conditions: Artery, 0.25 h.
Assay type: functional

Compound	inhibition in vivo at 10 mg/kg [%]
CCOC(=O)C1=C(C)NC(OC)N(CC(=O)c2ccc(OC)cc2)C1c1ccccc1 (configuration not stated)	1
COC(=O)C1=C(C)NC(C)=C(C(=O)OC)C1c1ccccc1[N+](=O)[O-] [NIFEDIPINE]	1.29

What follows are compounds tested on Rattus norvegicus (assay: Antihypertensive activity in Norwegian albino rat assessed as inhibition of DOCA salt-induced systolic blood pressure at 10 mg/kg, po after 180 mins by non-invasive tail-cuff method). Conditions: Artery, 3 h.
Assay type: functional
Outline: (§1)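 Male rats (200–250 g), uninephrectomized under pentobarbital (50 mg/kg i.p.); one week later DOCA s.c. 30–50 mg/kg/week, with 1% w/v NaCl in drinking water. Groups of six, trained in restrainer, tail warmed at 33–34 °C. Compound in 0.5% CMC, 10 mg/kg orally. Systolic pressure read by tail-cuff before dosing and from 1 h after; three readings averaged. ANOVA.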

Compound	inhibition in vivo at 10 mg/kg [%]
CCOC(=O)C1=C(C)NC(OC)N(CC(=O)c2ccc(OC)cc2)C1c1ccccc1 (configuration not stated)	28
COC(=O)C1=C(C)NC(C)=C(C(=O)OC)C1c1ccccc1[N+](=O)[O-] [NIFEDIPINE]	25

The compounds below were run on Rattus norvegicus (assay: Antihypertensive activity in Norwegian albino rat assessed as inhibition of DOCA salt-induced systolic blood pressure at 10 mg/kg, po after 60 mins by non-invasive tail-cuff method). Conditions: Artery, 1 h.
Assay type: functional
Outline: as §1

Compound	inhibition in vivo at 10 mg/kg [%]
CCOC(=O)C1=C(C)NC(OC)N(CC(=O)c2ccc(OC)cc2)C1c1ccccc1 (configuration not stated)	13.8
COC(=O)C1=C(C)NC(C)=C(C(=O)OC)C1c1ccccc1[N+](=O)[O-] [NIFEDIPINE]	12.9

Each compound was assayed on Rattus norvegicus (assay: Antiinflammatory activity in Norwegian albino rat assessed as inhibition of carrageenan-induced paw edema at 100 mg/kg, po after administered 60 mins prior to carrageenan-challenge measured after 5 hrs). Conditions: not given.
Assay type: functional
Outline: (§2)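 Compound given orally as 100 mg/kg suspension in 0.5% CMC. 60 min later, carrageenan injected sub-plantar into the left hind paw. Paw volume measured within 30 s of injection, then at 1–5 h. % inhibition = [1−(Dt/Dc)]×100, where Dt and Dc are mean relative paw-volume changes in test and control. ANOVA.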

Compound	inhibition in vivo at 100 mg/kg [%]
CCOC(=O)C1=C(C)NC(OC)N(CC(=O)c2ccc(OC)cc2)C1c1ccccc1 (configuration not stated)	42.6

These compounds were tested on Rattus norvegicus (assay: Antihypertensive activity in Norwegian albino rat assessed as inhibition of DOCA salt-induced systolic blood pressure at 10 mg/kg, po after 300 mins by non-invasive tail-cuff method). Conditions: Artery, 5 h.
Assay type: functional
Outline: as §1

Compound	inhibition in vivo at 10 mg/kg [%]
CCOC(=O)C1=C(C)NC(OC)N(CC(=O)c2ccc(OC)cc2)C1c1ccccc1 (configuration not stated)	38.3
COC(=O)C1=C(C)NC(C)=C(C(=O)OC)C1c1ccccc1[N+](=O)[O-] [NIFEDIPINE]	44.2

Each compound was assayed on Rattus norvegicus (assay: Antihypertensive activity in Norwegian albino rat assessed as inhibition of DOCA salt-induced systolic blood pressure at 10 mg/kg, po after 480 mins by non-invasive tail-cuff method). Conditions: Artery, 8 h.
Assay type: functional
Outline: as §1

Compound	inhibition in vivo at 10 mg/kg [%]
CCOC(=O)C1=C(C)NC(OC)N(CC(=O)c2ccc(OC)cc2)C1c1ccccc1 (configuration not stated)	46.5
COC(=O)C1=C(C)NC(C)=C(C(=O)OC)C1c1ccccc1[N+](=O)[O-] [NIFEDIPINE]	46.6

What follows are compounds tested on Rattus norvegicus (assay: Antihypertensive activity in Norwegian albino rat assessed as inhibition of DOCA salt-induced diastolic blood pressure at 10 mg/kg, po after 180 mins by invasive carotid artery cannulation method). Conditions: 3 h.
Assay type: functional
Outline: (§3)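 Male rats (200–250 g), uninephrectomized and given DOCA s.c. (30–50 mg/kg/week) with 1% NaCl drinking water. Anesthetized with pentobarbital (35 mg/kg i.p.); left carotid artery cannulated and exteriorized. After recovery and a baseline reading, compound given orally by feeding needle. Diastolic pressure recorded via transducer at 15, 30, 60, 120 and 180 min. Mean ± S.E.M.; repeated-measures ANOVA.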

Compound	inhibition in vivo at 10 mg/kg [%]
CCOC(=O)C1=C(C)NC(OC)N(CC(=O)c2ccc(OC)cc2)C1c1ccccc1 (configuration not stated)	37.8
COC(=O)C1=C(C)NC(C)=C(C(=O)OC)C1c1ccccc1[N+](=O)[O-] [NIFEDIPINE]	39.4

Each compound was assayed on Rattus norvegicus (assay: Antihypertensive activity in Norwegian albino rat assessed as inhibition of DOCA salt-induced diastolic blood pressure at 10 mg/kg, po after 30 mins by invasive carotid artery cannulation method). Conditions: 0.5 h.
Assay type: functional
Outline: as §3

Compound	inhibition in vivo at 10 mg/kg [%]
CCOC(=O)C1=C(C)NC(OC)N(CC(=O)c2ccc(OC)cc2)C1c1ccccc1 (configuration not stated)	8.97
COC(=O)C1=C(C)NC(C)=C(C(=O)OC)C1c1ccccc1[N+](=O)[O-] [NIFEDIPINE]	11.7

What follows are compounds tested on Rattus norvegicus (assay: Antiinflammatory activity in Norwegian albino rat assessed as inhibition of carrageenan-induced paw edema at 100 mg/kg, po after administered 60 mins prior to carrageenan-challenge measured after 3 hrs). Conditions: not given.
Assay type: functional
Outline: as §2

Compound	inhibition in vivo at 100 mg/kg [%]
CCOC(=O)C1=C(C)NC(OC)N(CC(=O)c2ccc(OC)cc2)C1c1ccccc1 (configuration not stated)	38.4

Each compound was assayed on Mus musculus (assay: Analgesic activity against acetic acid-induced writhing in Swiss albino mouse assessed as protection at 20 mg/kg, po). Conditions: not given.
Assay type: functional
Outline: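 Swiss albino mice (25–30 g), six per group, habituated 30 min individually in the test cage. Compound in 1% CMC given p.o. at 20 mg/kg. 1 h later, acetic acid injected i.p.; writhes (arching of back, body elongation, hind-limb extension) counted 5–15 min after injection. % inhibition = (n−n′)/n×100, where n and n′ are mean writhes in control and test.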

Compound	Activity [%]
CCOC(=O)C1=C(C)NC(OC)N(CC(=O)c2ccc(OC)cc2)C1c1ccccc1 (configuration not stated)	45.8

Each compound was assayed on Rattus norvegicus (assay: Antihypertensive activity in Norwegian albino rat assessed as inhibition of DOCA salt-induced diastolic blood pressure at 10 mg/kg, po after 15 mins by invasive carotid artery cannulation method). Conditions: 0.25 h.
Assay type: functional
Outline: as §3

Compound	inhibition in vivo at 10 mg/kg [%]
CCOC(=O)C1=C(C)NC(OC)N(CC(=O)c2ccc(OC)cc2)C1c1ccccc1 (configuration not stated)	1.84
COC(=O)C1=C(C)NC(C)=C(C(=O)OC)C1c1ccccc1[N+](=O)[O-] [NIFEDIPINE]	2.51

These compounds were tested on Rattus norvegicus (assay: Antihypertensive activity in Norwegian albino rat assessed as inhibition of DOCA salt-induced systolic blood pressure at 10 mg/kg, po after 420 mins by non-invasive tail-cuff method). Conditions: Artery, 7 h.
Assay type: functional
Outline: as §1

Compound	inhibition in vivo at 10 mg/kg [%]
CCOC(=O)C1=C(C)NC(OC)N(CC(=O)c2ccc(OC)cc2)C1c1ccccc1 (configuration not stated)	45.1
COC(=O)C1=C(C)NC(C)=C(C(=O)OC)C1c1ccccc1[N+](=O)[O-] [NIFEDIPINE]	45.5

What follows are compounds tested on Rattus norvegicus (assay: Gastrointestinal toxicity in albino rat assessed as ulcerogenic index at 50 mg/kg, po). Conditions: in vivo.
Assay type: organism-based
Set-up: dose 50 mg/kg, route oral
Outline: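 Albino rats (150–200 g), six per group, food but not water withheld 24 h. Compound given p.o. at 50 mg/kg; controls received 1% methyl cellulose. Rats fed 17 h, then killed; stomach opened along greater curvature and examined under 4× magnifier. Lesions scored as large (>2 mm), small (1–2 mm) or punctiform (<1 mm). Severity index = treated mean score minus control mean score.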

Compound	UI
CCOC(=O)C1=C(C)NC(OC)N(CC(=O)c2ccc(OC)cc2)C1c1ccccc1 (configuration not stated)	0.74

The compounds below were run on Rattus norvegicus (assay: Antiinflammatory activity in Norwegian albino rat assessed as inhibition of carrageenan-induced paw edema at 100 mg/kg, po after administered 60 mins prior to carrageenan-challenge measured after 1 hr). Conditions: not given.
Assay type: functional
Outline: as §2

Compound	inhibition in vivo at 100 mg/kg [%]
CCOC(=O)C1=C(C)NC(OC)N(CC(=O)c2ccc(OC)cc2)C1c1ccccc1 (configuration not stated)	37.1

What follows are compounds tested on Rattus norvegicus (assay: Antihypertensive activity in Norwegian albino rat assessed as inhibition of DOCA salt-induced systolic blood pressure at 10 mg/kg, po after 240 mins by non-invasive tail-cuff method). Conditions: Artery, 4 h.
Assay type: functional
Outline: as §1

Compound	inhibition in vivo at 10 mg/kg [%]
CCOC(=O)C1=C(C)NC(OC)N(CC(=O)c2ccc(OC)cc2)C1c1ccccc1 (configuration not stated)	36.8
COC(=O)C1=C(C)NC(C)=C(C(=O)OC)C1c1ccccc1[N+](=O)[O-] [NIFEDIPINE]	35.5

The compounds below were run on Rattus norvegicus (assay: Antihypertensive activity in Norwegian albino rat assessed as inhibition of DOCA salt-induced diastolic blood pressure at 10 mg/kg, po after 60 mins by invasive carotid artery cannulation method). Conditions: 1 h.
Assay type: functional
Outline: as §3

Compound	inhibition in vivo at 10 mg/kg [%]
CCOC(=O)C1=C(C)NC(OC)N(CC(=O)c2ccc(OC)cc2)C1c1ccccc1 (configuration not stated)	23.5
COC(=O)C1=C(C)NC(C)=C(C(=O)OC)C1c1ccccc1[N+](=O)[O-] [NIFEDIPINE]	23.6

Each compound was assayed on Rattus norvegicus (assay: Antihypertensive activity in Norwegian albino rat assessed as inhibition of DOCA salt-induced diastolic blood pressure at 10 mg/kg, po after 240 mins by invasive carotid artery cannulation method). Conditions: 4 h.
Assay type: functional

Compound	inhibition in vivo at 10 mg/kg [%]
CCOC(=O)C1=C(C)NC(OC)N(CC(=O)c2ccc(OC)cc2)C1c1ccccc1 (configuration not stated)	47.8
COC(=O)C1=C(C)NC(C)=C(C(=O)OC)C1c1ccccc1[N+](=O)[O-] [NIFEDIPINE]	48.4

Each compound was assayed on Rattus norvegicus (assay: Antihypertensive activity in Norwegian albino rat assessed as inhibition of DOCA salt-induced diastolic blood pressure at 10 mg/kg, po after 120 mins by invasive carotid artery cannulation method). Conditions: 2 h.
Assay type: functional
Outline: as §3

Compound	inhibition in vivo at 10 mg/kg [%]
CCOC(=O)C1=C(C)NC(OC)N(CC(=O)c2ccc(OC)cc2)C1c1ccccc1 (configuration not stated)	30.1
COC(=O)C1=C(C)NC(C)=C(C(=O)OC)C1c1ccccc1[N+](=O)[O-] [NIFEDIPINE]	30.8

Each compound was assayed on Rattus norvegicus (assay: Antihypertensive activity in Norwegian albino rat assessed as inhibition of DOCA salt-induced systolic blood pressure at 10 mg/kg, po after 30 mins by non-invasive tail-cuff method). Conditions: Artery, 0.5 h.
Assay type: functional

Compound	inhibition in vivo at 10 mg/kg [%]
CCOC(=O)C1=C(C)NC(OC)N(CC(=O)c2ccc(OC)cc2)C1c1ccccc1 (configuration not stated)	6.49
COC(=O)C1=C(C)NC(C)=C(C(=O)OC)C1c1ccccc1[N+](=O)[O-] [NIFEDIPINE]	4.44

The compounds below were run on Rattus norvegicus (assay: Antihypertensive activity in Norwegian albino rat assessed as inhibition of DOCA salt-induced systolic blood pressure at 10 mg/kg, po after 360 mins by non-invasive tail-cuff method). Conditions: Artery, 6 h.
Assay type: functional
Outline: as §1

Compound	inhibition in vivo at 10 mg/kg [%]
CCOC(=O)C1=C(C)NC(OC)N(CC(=O)c2ccc(OC)cc2)C1c1ccccc1 (configuration not stated)	41.6
COC(=O)C1=C(C)NC(C)=C(C(=O)OC)C1c1ccccc1[N+](=O)[O-] [NIFEDIPINE]	44.5

The compounds below were run on Rattus norvegicus (assay: Antihypertensive activity in Norwegian albino rat assessed as inhibition of DOCA salt-induced systolic blood pressure at 10 mg/kg, po after 120 mins by non-invasive tail-cuff method). Conditions: Artery, 2 h.
Assay type: functional
Outline: as §1

Compound	inhibition in vivo at 10 mg/kg [%]
CCOC(=O)C1=C(C)NC(OC)N(CC(=O)c2ccc(OC)cc2)C1c1ccccc1 (configuration not stated)	20.5
COC(=O)C1=C(C)NC(C)=C(C(=O)OC)C1c1ccccc1[N+](=O)[O-] [NIFEDIPINE]	19.7
